# The list is not random: actives were taken first. Their share in the collection is about 1%.
# FXIIa inh: human FXIIa protease inhibitors, primary screen, biochemical, 1536-well. Coagulation factor XII (Homo sapiens), P00748. purified FXIIa, Boc-QGR-AMC fluorogenic substrate, 2 h. inhibition, % at 5 µM. 0.3% of 220,000 active; in the data active = inhibition above about 40%;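 also: 0% = enzyme with no compound and 100% = blank without enzyme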
# FXIa inh: human FXIa protease inhibitors, primary screen, biochemical, 1536-well. Coagulation factor XI (Homo sapiens), P03951. purified FXIa, Boc-Glu-Ala-Arg-AMC fluorogenic substrate. inhibition, % at 5 µM. 0.14% of 220,000 active. AID 798, 2007;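 active = inhibition of at least 40%; inactive = inhibition below 40%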;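 also: fluorescence of freed AMC excited at 355 nm; 0% = enzyme without compound and 100% = no enzyme blank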
# Target sequence (P03951 19-387 limits assumed): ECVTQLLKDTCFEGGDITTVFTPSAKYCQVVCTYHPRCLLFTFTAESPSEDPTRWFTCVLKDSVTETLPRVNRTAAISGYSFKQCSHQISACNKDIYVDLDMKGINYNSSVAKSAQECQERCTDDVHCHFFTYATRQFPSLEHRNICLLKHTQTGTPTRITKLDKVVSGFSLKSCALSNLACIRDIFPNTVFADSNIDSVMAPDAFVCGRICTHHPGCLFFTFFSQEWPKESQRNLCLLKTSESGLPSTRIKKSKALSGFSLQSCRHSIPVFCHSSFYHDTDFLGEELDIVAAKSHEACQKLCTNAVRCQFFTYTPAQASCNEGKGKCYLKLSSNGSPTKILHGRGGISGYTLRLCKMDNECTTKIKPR
# Target sequence (P03951 388-625 limits assumed): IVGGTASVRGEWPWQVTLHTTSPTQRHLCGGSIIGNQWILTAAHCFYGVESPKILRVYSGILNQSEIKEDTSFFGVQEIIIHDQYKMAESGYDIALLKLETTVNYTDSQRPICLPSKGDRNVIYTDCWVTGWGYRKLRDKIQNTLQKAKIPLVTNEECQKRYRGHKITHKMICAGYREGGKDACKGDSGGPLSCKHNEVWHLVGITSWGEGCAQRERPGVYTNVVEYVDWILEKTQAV
# KLK5 inh: human KLK5 protease inhibitors, primary screen, biochemical, 1536-well; Kallikrein-5 (Homo sapiens), Q9Y337; recombinant hK5, fluorogenic AMC substrate cleavage; inhibition, % at 5 µM; 0.59% of 210,000 active;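 active = inhibition of 40% or more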;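 also: 0% = enzyme controls without compound and 100% = no-enzyme blanks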
# Thrombin inh: human alpha-thrombin inhibitors, primary screen, counter-screen for coagulation protease inhibitor project, biochemical, 1536-well, fluorogenic AMC substrate; Boc-VPR-AMC fluorogenic substrate cleavage; inhibition, % at 5 µM; 0.26% of 220,000 active; AID 1046, 2008;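 active = inhibition at or above 40%; inactive = inhibition below 40%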;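 also: 0% = enzyme with no compound and 100% = wells without enzyme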
#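 System: Human alpha-thrombin protein | Medium: pH 7.5 Tris (50 mM) with NaCl 150 mM, Tween 20 0.05% | Times: Enzyme reaction carried out at room temperature | Detection: AMC fluorescence, 355/460 nm | Evaluation: Percent inhibition scaled between no-compound controls and no-enzyme blanks | Benchmarks: Enzyme without compound as high, wells lacking enzyme as low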
# Numbers without * were called inactive.
SMILES,FXIIa inh,FXIa inh,KLK5 inh,Thrombin inh
O=C(N/N=C/c1c[nH]c2ccccc12)c1cc(-c2ccc3ccccc3c2)n[nH]1,12,7,-7,-5
Nn1c(C2CCCCC2)nc2ccccc2c1=O,62*,58*,39,23
Cc1ccc(-c2cc(C(=O)Nc3ccc(S(=O)(=O)Nc4onc(C)c4C)cc3)c3ccccc3n2)cc1,2,-2,-4,-11
CCOc1ccc(S(=O)(=O)n2ccc(C)n2)c2ccccc12,16,6,49*,16
COc1ccc(-c2n[nH]c(=S)n2-c2ccc3c(c2)OCCO3)cc1,-1,-3,2,-2
Cn1nc(C(=O)Nc2nc(-c3ccc(F)cc3)cs2)ccc1=O,39,105*,61*,2
CCCc1nc(NC(C)=O)c(C#N)c(-c2ccco2)c1CC,23,18,20,40*
OCCCCCN=c1cc(-c2ccccc2)oc2ccc(Cl)cc12,13,6,69*,60*
O=C1Nc2c(c(=O)[nH]c(=O)n2-c2ccccc2)C1(Nc1ncccn1)C(F)(F)F (stereo not given),32,15,156*,13
COc1ccc(CCNC(=O)CCc2ccc(S(=O)(=O)NCC(C)C)cc2)cc1,5,2,-11,-6
O=C(c1cnn(C(=O)COc2ccccc2F)c1)c1cc(F)ccc1O,8,1,-3,-7
O=C(CCC(=O)N/N=C/c1ccc(Br)s1)NCc1ccccc1,44*,10,20,29
CC(=O)NNC(=O)c1sc(=S)n2c1[nH]c(=O)c1sccc12,3,-3,-73,-11
Cc1nc(SCC(=O)c2ccccc2)[nH]c(=O)c1Oc1ccc(Cl)cc1,22,29,64*,34
Cn1c2c(c3ccccc31)CCSC2=O,71*,11,2,0
FC(F)(F)c1ccc(Oc2ccc3ccccc3c2Br)nc1,2,-9,24,-3
O=C1COc2ccc(C(=O)c3ccccc3C(=O)O)cc2N1,11,1,-14,-1
Cc1cc(=O)oc2cc(OC(=O)CCN3C(=O)c4ccccc4C3=O)ccc12,63*,-14,-25,8
O=C(NC1CCCC1)C(c1ccccn1)N(C(=O)c1csnn1)C1CC1 (stereo not given),15,44*,-4,2
O=C(NCCCc1ccccc1)c1ccc(Br)o1,20,1,49*,38
COC(=O)c1ccc(NC(=O)CC2C(=O)N(C)C(=S)N2Cc2ccc(S(N)(=O)=O)cc2)cc1 (stereo not given),22,31,54*,18
Cc1ccc(C)c(Cn2c(CO)nc3ccccc32)c1,-6,7,41*,17
CC(=O)Nc1ccc(SCC(=O)c2cc(C)n(C)c2C)cc1,16,2,0,4
O=C(Nc1nnc(-c2ccccc2)s1)c1cc(S(=O)(=O)N2CCOCC2)c(Cl)cc1Cl,41*,25,5,4
CCOC(=O)NC(=O)CSc1nc2ccc(OCC)cc2[nH]1,22,2,-8,3
SMILES,FXIIa inh,FXIa inh,KLK5 inh,Thrombin inh
N#Cc1c2n(c3c(=O)n(Cc4ccccc4)cnc13)CCCC2,44*,15,-21,9
CCN(C(=S)NCc1ccccc1)c1ccccc1,6,-2,-3,-6
Cc1ccc(CCNC(=O)C2CC(c3ccc(C(F)(F)F)cc3)=NO2)cc1 (stereo not given),7,1,1,-2
CCOc1ccc(NC(=O)CSC2=NCCN2)cc1,13,10,47*,5
Cc1c(C(=O)OCCOc2ccc(Br)cc2)sc(=S)n1C,5,7,-7,-4
CC1CCN(CC(=O)Nc2ccccc2C#N)CC1,24,14,23,43*
CC(C)(C)OC(=O)CNC(=O)c1[nH]cnc1C(=O)N[C@@H](Cc1ccccc1)C(=O)OC(C)(C)C,4,-4,-1,-5
COc1ccc(CCCc2n[nH]c(=S)n2C)cc1C,30,30,43*,9
COc1ccc(Oc2c(C)nc(SCC(=O)c3ccc(Cl)cc3)[nH]c2=O)cc1,12,3,4,2
CN1CCN(S(=O)(=O)Cc2ccc(Cl)cc2)CC1,35,41*,70*,30
O=C1c2cccc3cccc(c23)C(=O)N1/N=C/c1ccc(O)cc1O,8,1,2,4
COc1cc(/C=N/NC(=O)CC23CC4CC(CC(C4)C2)C3)cc(Br)c1OCC(=O)N(C)C,9,4,-4,-2
O=C(c1ccc(S(=O)(=O)NCC2CCCO2)cc1)N1CCc2ccccc21 (stereo not given),29,24,0,3
CCn1c(C(C)NC(=O)c2cccs2)n[nH]c1=S (stereo not given),7,0,-16,-3
CNC(=S)N/N=C(\C)c1ccc(C)c(C)c1,7,3,-18,-5
C#CCOc1nc(Nc2cccc([N+](=O)[O-])c2)nc(OCC#C)n1,41*,5,22,5
Cc1nn(-c2ccccc2)c(C)c1/C=N/NC(=O)c1cc(C2CC2)[nH]n1,6,1,5,1
CCC(=O)N1CCc2cc(S(=O)(=O)CCC(=O)Nc3ccc(CC)cc3)ccc21,6,-12,-28,-4
CC(CC(=O)O)CC(=O)Nc1cc(C(F)(F)F)cc(C(F)(F)F)c1 (stereo not given),25,23,50*,4
NC(=O)C1CCN(C(=O)/C=C/c2ccco2)CC1,10,4,-12,-2
Cc1ccccc1NC(=O)Cn1c(O)c(N=NC(=O)c2ccccc2O)c2ccccc21,11,20,66*,24
O=C(NC1CCCc2ccccc21)C1CCN(S(=O)(=O)c2ccccc2)CC1 (stereo not given),19,10,7,18
CN(Cc1cc2ccccc2[nH]c1=O)S(C)(=O)=O,1,-7,47*,-4
Cn1cc(C(=O)c2ccc(Cl)cc2Cl)cc1C(=O)N/N=C(\N)COc1ccc(F)cc1,9,-1,-111,76*
CCN(CC)C(=O)Cn1cc(C(=O)C(=O)NCCCn2ccnc2)c2ccccc21,8,-3,0,95*
Cc1cc(C(=O)OCC(=O)N2CC(=O)Nc3ccccc32)c(C)n1-c1ccc(F)cc1,4,6,9,-10
COC(=O)c1ccc(COc2ccccc2/C=N/NS(=O)(=O)c2ccc(C)cc2)cc1,19,0,-8,5
CCOc1cc(C(=O)OCC(=O)Nc2ncc(Cl)c(C)c2Cl)ccc1OCC(=O)N1CCOCC1,12,9,-1,1
COc1ccc(CSc2n[nH]c(C)n2)cc1[N+](=O)[O-],11,-3,48*,24
O=C(CSc1nc2ccccc2s1)NC1CCCC1,42*,7,8,4

# Source: PubChem (PCMD)
